Compounds with a hit are over-represented: about 4.1% of the library has one in this group of screens.
AHR activator: activators of human aryl hydrocarbon receptor. AHR-responsive luciferase reporter cells, luminescence. activation, % at 5 µM. P35869. hit rate 2.5% among 320,000; in the data active = activation above about 47%
Tb MetRS inh: blocks T. brucei methionyl-tRNA synthetase activity; purified T. brucei MetRS, ATP depletion, Kinase-Glo luminescence; inhibition, % at 11.9 µM; hit rate 0.4% among 360,000; AID 624268;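 active = inhibition above a per-plate cutoff of the control wells' mean inhibition plus 3 SD, cut at about 5.5% in these data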
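Material – parasite MetRS enzyme · Medium – HEPES-MgCl2-KCl buffer plus DTT, spermine, BSA, pyrophosphatase · Reagent – ATP, methionine and E. coli bulk tRNA substrates · Times – 15 min enzyme-compound preincubation, 2 h reaction, 10 min detection, 25 °C · Measured by – luminescence of leftover ATP · Evaluation – percent inhibition relative to median high and low control wells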
SMARCA2 act: activators of SMARCA2 function; MG213 cells, MMTV-luciferase reporter, dexamethasone, overnight; activation, % at 9.1 µM; hit rate 1% among 370,000; AID 652017; in the data active = activation above about 7.8%
TAG inh: inhibitors of triacylglycerol accumulation; inhibition, % at 12.5 µM; H9c2 cells, Nile Red lipid (TAG) fluorescence; cells loaded with 200 µM oleic acid; hit rate 0.66% among 230,000; AID 651582;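 active = pattern-corrected inhibition of lipid staining of at least 50% with the nuclear-stain viability signal not falling by more than 50%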
Efflux pump inh: inhibitors of Candida antifungal efflux pumps expressed in yeast; S. cerevisiae Candida pump triplex, Nile Red efflux; inhibition, % at 10 µM; hit rate 0.44% among 330,000; AID 485275;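 active = plate passing quality check with inhibition over a set limit, or well fluorescence over plate mean plus 4 SD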;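 note: Nile Red retained in pooled yeast measured as flow cytometry median fluorescence; higher means more Nile Red kept so more efflux inhibition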
A number is an active result; i = inactive; nt = not tested or not shown.

SMILES	AHR activator	Tb MetRS inh	SMARCA2 act	TAG inh	Efflux pump inh
Cc1ccc(-c2nnc(NCCCO)c3ccccc23)cc1	i	i	i	nt	i
Cc1cc(OCC(=O)NCc2ccncc2)c2c(C)cc(=O)oc2c1	61.5	i	i	nt	i
Cc1cccc2sc(NNC(=O)c3cc(=O)c4ccccc4o3)nc12	67	i	i	i	i
Cc1cc(C(F)(F)Cl)n2ncc(-c3ccccn3)c2n1	64	i	i	nt	i
CN(C)c1ccc(/C=C/c2ccc3ccccc3n2)cc1	i	i	nt	nt	i
Cn1c(N)c(C(=O)COC(=O)CCCN2C(=O)c3ccccc3C2=O)c(=O)n(C)c1=O	i	i	i	i	i
O=C(CNC1CCCCC1)Nc1ccc([N+](=O)[O-])cc1C(=O)Nc1ccccc1F	48	i	i	i	i
Cc1ccc(-n2nc(CC#N)c(C#N)c2N)cc1Cl	68.1	i	i	nt	i
O=C(NNC(=S)Nc1ccc(Cl)cc1)c1ccccc1OC(F)F	103.8	i	i	nt	i
OCCN(Cc1ccccc1)Cc1ncccc1O	nt	i	i	i	nt
OCCNc1nc(Nc2ccccc2)nc(Nc2ccccc2)n1	48	i	i	i	i
COC(=O)C1=C(C)N(CC(C)C)C(=S)NC1c1cccc(F)c1 (centres undefined)	nt	nt	i	nt	nt
CC(=O)c1ccc(N2C(=O)C3C(C2=O)C(C(=O)c2ccc(Cl)cc2)N2CCCC32)cc1 (centres undefined)	nt	nt	i	nt	nt
OC(COc1ccc2ccccc2c1Br)Cn1ccnc1 (centres undefined)	70.0	i	i	nt	i
Cc1ccc(-n2ncc(Cl)c2C(=O)NCc2ccccc2)cc1	i	i	i	nt	i
N#CCOc1ccccc1/C=C/c1nc2ccccc2c(=O)[nH]1	62	i	i	nt	i
C[C@H](CO)N1C[C@H](C)[C@H](CN(C)C(=O)NC2CCCCC2)OCc2cnnn2CCCC1=O	nt	nt	i	nt	nt
Cc1ccc(-c2nc3cnccn3c2Nc2ccc3c(c2)OCO3)cc1	55.7	i	i	i	i
COc1ccc(-c2nc3ccc(N4CCN(C)CC4)cc3c(=O)[nH]2)cc1	56.4	i	i	i	i
Cc1cccc(NC(=S)Nc2cccc3ccccc23)c1	63	i	i	i	i
COc1ccccc1C(=O)Nc1cccc2nc(C)ccc12	53.0	i	i	i	i
COc1cc2c(cc1NC(=O)COC(=O)CNC(=O)c1ccccc1)oc1ccccc12	i	i	i	i	i
O=C(C(=O)N1CCN(C(=O)c2cc(C(F)(F)F)cc(C(F)(F)F)c2)CC1)c1cccc(C(F)(F)F)c1	nt	nt	i	nt	nt
Cc1cccc(-c2cccc3c4c([nH]c23)[C@@H]2C[C@H](N(C)C(=O)c3ccccc3C)[C@H]([C@H](C)O)CN2CC4)c1	nt	nt	i	nt	nt
CCc1c(Cc2cccc(F)c2)ncn1CCc1ccccc1OC	nt	nt	i	nt	nt
SMILES	AHR activator	Tb MetRS inh	SMARCA2 act	TAG inh	Efflux pump inh
CCCCN1C[C@@H]2CSCCS(=O)(=O)N2C1=O	nt	nt	i	nt	nt
CCn1c(NC(=S)Nc2ccccc2)nc2ccccc21	56	i	i	i	i
CCO[C@H]1OC(C(=O)Nc2ccccc2)=C[C@@H](c2ccc(Br)cc2)[C@@H]1CCCO	i	i	i	i	i
Cc1ccc2nc(N(CCN(C)C)C(=O)/C=C/c3cccs3)sc2c1	48	i	i	nt	i
N/C(=N\OC(=O)Cc1ccc(-c2ccccc2)cc1)c1ccccn1	i	i	i	i	i
CC(C)c1nc(N(C)S(C)(=O)=O)nc(-c2ccc(F)cc2)c1/C=C/[C@H](O)C[C@@H](O)CC(=O)O	nt	nt	i	nt	nt
Cc1ccc(NC(=O)c2ccc(F)cc2F)cc1NS(C)(=O)=O	61	i	i	i	i
Nc1c(C(=O)N2CCN(c3ccccc3)CC2)nnn1Cc1ccc(Cl)cc1	nt	nt	i	nt	nt
COC(=O)C1CN(Cc2ccc(Cl)cc2)CCS(=O)(=O)N1Cc1cn(Cc2ccc(F)cc2)nn1 (centres undefined)	nt	nt	i	nt	nt
Cc1cc(C)cc(N(CC(=O)NC2CCC(C)CC2)S(=O)(=O)c2ccc(Cl)s2)c1 (centres undefined)	nt	nt	i	nt	nt
COc1ccc2[nH]c(C(=O)Nc3ccc(F)cc3Br)cc2c1	50	i	i	i	i
COCCN(C(=O)CCC(=O)Nc1cc(C)on1)C(C(=O)NC(C)(C)C)c1ccccc1Cl (centres undefined)	i	i	7.8	nt	i
COc1cccc(-c2ncn(CCc3ccccc3OC)c2CC(C)C)c1	nt	nt	i	nt	nt
COc1ccccc1NC(=O)OC(C)c1ccc(Cl)cc1 (centres undefined)	75.4	i	i	nt	i
CC(C)(C)c1ccc(C#C[C@@H]2C=C[C@H]3OC(=O)CC/C=C/CCC(=O)OC[C@H]3O2)cc1	nt	nt	i	nt	nt
COC(=O)[C@]12C[C@H](CC(=O)NCc3ccc(C)o3)C(=O)N(CCC3=CCCCC3)C1=C[C@H](C1CCCC1)O[C@@H]2C	nt	nt	i	nt	nt
Nc1cc(N)cc(-c2nc3ccccc3o2)c1	72	i	i	i	i
CCOC(=O)c1[nH]c2ccccc2c1NC(=O)CC	59.9	i	i	i	i
COc1cccc(OC)c1C(=O)Nc1nc2cc3c(cc2s1)OCO3	54	i	i	i	i
CCCCNc1ncnc2c1cnn2-c1ccccc1	i	i	i	nt	i
O=C(Nc1ccc(Cl)cc1)N1CCc2ccccc2C1	62.7	i	i	i	i
O=c1[nH]c2ccccc2nc1/C=C/c1ccccc1	57	i	i	i	i
COCCCn1c(=NC(=O)c2ccncc2)c(C#N)cc2c(=O)n3cccc(C)c3nc21	58.9	i	i	i	i
Cc1ccc(C=Nc2ccccc2C(N)=O)s1	55	i	i	nt	i
CC1CSc2nc3sc4c(c3c(=O)n21)CCCC4 (centres undefined)	i	i	i	i	i
SMILES	AHR activator	Tb MetRS inh	SMARCA2 act	TAG inh	Efflux pump inh
O=C(NNc1nc2cc3c(cc2s1)OCO3)c1ccccc1	61	i	i	i	i
Cc1ccc(S(=O)(=O)Nc2c(C)nn(C)c2C)c(C)c1	i	i	i	i	i
COC(=O)[C@]12C[C@H](CC(=O)N3CCN(C(=O)C4CC4)CC3)C(=O)N(Cc3ccc(Cl)cc3Cl)C1=C[C@H](COCc1ccccc1)O[C@@H]2C	nt	nt	i	nt	nt
COc1cc(Cl)c(C)cc1NC(=O)c1ccc2c(c1)OCO2	73	i	i	i	i
CCOC(=O)c1ccc(NC(=O)CSc2nnc(CNc3ccc(OC)cc3)n2C)cc1	59.0	i	i	nt	i
COc1ccccc1-n1c(SC(C)C(=O)NCC2CCCO2)nc2cc(Cl)ccc2c1=O (centres undefined)	59	i	i	i	i
C[C@@]12C[C@@H]3C(=O)N(Cc4ccccc4)CC(=O)N3[C@@H]1N(S(=O)(=O)c1ccccc1)c1ccccc12	nt	nt	i	nt	nt
Cc1nc2cc(-c3sccc3-n3cccc3)nn2c(C)c1C	69	i	i	nt	i
COc1cccc(OCc2cc(/C=N/NC(=O)c3ccn[nH]3)ccc2OC)c1	63.0	i	i	i	i
CCOC(=O)C1=NOC(C(C)=O)(C(=O)NC2CCCC2)C1 (centres undefined)	nt	nt	i	nt	nt
COc1cccc2cc(-c3nc4ccccc4o3)c(=O)oc12	i	i	i	i	i
CN1CCc2c(sc(/N=C/c3cccs3)c2C(N)=O)C1	69.6	i	nt	i	i
COc1cc(Cl)c(C)cc1NC(=O)c1cccc(OC)c1OC	58	i	i	i	i
CSc1nc2c(C)c(C)c(C)c(C)c2[nH]1	47	i	i	i	i
O=C(CSc1nc2ccccc2s1)NNC(=S)Nc1ccc(Cl)cc1	71	i	i	nt	i
Nc1c(C(=O)Nc2nccs2)sc2nc(-c3cccs3)cc(C(F)(F)F)c12	65	i	i	i	i
COc1cc(Br)cc(/C=N/NC(=O)Cc2ccc(C(F)(F)F)cc2[N+](=O)[O-])c1O	50.5	i	i	nt	i

Bioassay records as filed in PubChem BioAssay.
